Data set [1] concerns the target T1, Prothrombin (Homo sapiens, UniProt P00734). Put plainly: In vitro inhibition of human thrombin.
In data set [2] the target is T2, Serine protease 1 (Homo sapiens, UniProt P07477). Put plainly: In vitro inhibition of human trypsin. In a few lines: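 Human pancreatic trypsin, chromogenic substrate S2222, 50 mM HEPES/150 mM NaCl pH 8.0. Kinetic assay over 15 min after starting with substrate at four concentrations. Ki taken from 1/V versus 1/S plot.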
Data set [3] addresses T1, Prothrombin. Put plainly: Percentage inhibition against of human thrombin at dose of 10 X E-6 M.
The target of data set [4] is T2, Serine protease 1. In words: Percentage inhibition against human trypsin at dose of 10 X E-5 M.
Data set [5] addresses T2, Serine protease 1. In words: Percentage inhibition against human trypsin at dose of 10 X E-4 M.
Data set [6] addresses T1, Prothrombin. In words: Percentage inhibition against human thrombin at dose of 10 X E-6 M.
Data set [7] in a line: Beta-elimination half-life in Beagle dogs after intravenous administration at a dose of 1 mg/kg. The data set is classed as ADME, organism-based, Canis lupus familiaris. Further details: dose 1 mg/kg, route intravenous. As to conditions: dog, in vivo. Summed up:
(§1)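 PK: male Sprague–Dawley rats (n = 3 per sampling time) given saline solution as rapid iv bolus via caudal vein; Beagle dogs (n = 2) given constant-rate iv infusion over 15 min via saphenous vein. Plasma collected into lithium heparin; drug measured by LCMS with internal standard after solid-phase extraction at pH 6.0. Parameters derived by computational PK analysis.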

A short description of data set [8]: Oral bioavailability in rat (Sprague-Dawley) (male) (dose 50 mg/kg p.o.). The data set is classed as ADME, organism-based. As to conditions: in vivo. Summed up:
(§2)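 Oral bioavailability: compound in water given by gavage to male Sprague–Dawley rats (n = 3 per sampling time) and Beagle dogs (n = 2). Plasma collected into lithium heparin (dog saphenous cannula, conscious; rat vena cava under halothane). Drug quantified by LCMS, compared with iv saline dosing; parameters from computational PK analysis.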

Data set [9] can be described thus: Plasma clearance in Beagle dogs after intravenous administration at a dose of 1 mg/kg. The data set is classed as ADME, organism-based, Canis lupus familiaris. Further details: dose 1 mg/kg, route intravenous. The following applies: dog. Summed up: as §1
Data set [10] in a line: Plasma clearance in Male Sprague-Dawley rats after intravenous administration at a dose of 10 mg/kg. The data set is classed as ADME, organism-based. More on the design: dose 10 mg/kg, route intravenous. The following applies: rat. In a few lines:
as §1

Data set [11] is described as follows: Beta-elimination half-life in Male Sprague-Dawley rats after intravenous administration at a dose of 10 mg/kg. As to conditions: rat, in vivo. Further details: dose 10 mg/kg, route intravenous. Format: ADME, organism-based. Summed up: as §1
Data set [12] is described as follows: Volume of distribution in Male Sprague-Dawley rats after intravenous administration at a dose of 10 mg/kg. Format: ADME, organism-based. Further details: dose 10 mg/kg, route intravenous. The following applies: rat, in vivo, read-out: Volume. In a few lines:
as §1

Data set [13] in a line: Volume of distribution in Beagle dogs after intravenous administration at a dose of 1 mg/kg. The following applies: dog, in vivo, read-out: Volume. Format: ADME, organism-based, Canis lupus familiaris. Further details: dose 1 mg/kg, route intravenous. Summed up: as §1
Data set [14] can be described thus: Oral bioavailability in Beagle dogs after Per oral administration at dose of 2(mg/kg). The data set is classed as ADME, organism-based, Canis lupus familiaris. As to conditions: dog, in vivo. In a few lines: as §2
Data set [15] addresses T2, Serine protease 1. Put plainly: Percentage inhibition effect human trypsin at dose of 10 X E-4 M.
The target in data set [16] is T1, Prothrombin. In words: Percentage inhibition effect of human thrombin at dose of 10 X E-6 M.
Data set [17] can be described thus: Volume of distribution in Beagle dogs after intravenous administration at a dose of 1 mg/kg. The following applies: dog, in vivo.
A short description of data set [18]: Beta-elimination half-life in Beagle dogs after intravenous administration at a dose of 1 mg/kg. As to conditions: dog, in vivo.
A short description of data set [19]: Alpha-elimination half-life in Male Sprague-Dawley rats after intravenous administration at a dose of 10 mg/kg. The data set is classed as ADME, organism-based. More on the design: dose 10 mg/kg, route intravenous. As to conditions: rat, in vivo. In a few lines: as §1
A short description of data set [20]: Alpha-elimination half-life in Beagle dogs after intravenous administration at a dose of 1 mg/kg. The following applies: dog, in vivo.
Data set [21] can be described thus: Plasma clearance in Beagle dogs after intravenous administration at a dose of 1 mg/kg. As to conditions: dog.
A short description of data set [22]: Oral bioavailability in Beagle dogs after Per oral administration at dose of 50(mg/kg). As to conditions: dog, in vivo, 10 mg/kg, in the assay text read “10(mg/kg)” for “50(mg/kg)”. Format: ADME, organism-based, Canis lupus familiaris. In a few lines: as §2
Data set [23] concerns the target T3, Coagulation factor VII (Homo sapiens) (UniProt P08709).
T3 sequence (whole entry): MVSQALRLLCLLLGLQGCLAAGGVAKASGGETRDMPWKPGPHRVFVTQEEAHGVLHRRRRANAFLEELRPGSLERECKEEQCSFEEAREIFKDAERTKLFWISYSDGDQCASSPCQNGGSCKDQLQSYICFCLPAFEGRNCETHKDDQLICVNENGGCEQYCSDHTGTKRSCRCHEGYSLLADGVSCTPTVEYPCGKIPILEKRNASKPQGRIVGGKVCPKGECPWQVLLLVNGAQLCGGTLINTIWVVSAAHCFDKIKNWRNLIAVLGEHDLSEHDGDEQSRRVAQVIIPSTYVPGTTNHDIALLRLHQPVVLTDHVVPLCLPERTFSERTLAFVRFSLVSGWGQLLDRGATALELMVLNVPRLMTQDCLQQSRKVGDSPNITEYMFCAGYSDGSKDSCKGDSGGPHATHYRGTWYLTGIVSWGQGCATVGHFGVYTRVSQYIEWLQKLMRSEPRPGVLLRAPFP
Put plainly: Percentage inhibition of Coagulation factor VIIa (FVIIa) at a concentration of 10 X E-4 M from human plasma. The data set is classed as cell-free. Summed up:
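Human plasma FVIIa, 0.06 μg/mL final, plus recombinant tissue factor at 0.12 μg/mL final; substrate N-methylsulfonyl-D-Phe-Pro-Arg-pNA. Buffer 50 mM TRIS/100 mM NaCl pH 7.5. Compound preincubated with enzyme 15 min at room temperature, then substrate added; 30 min at 30 °C; OD 405 nm; percentage inhibition from triplicates.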

Data set [24] deals with Coagulation factor X (Bos taurus, UniProt P00743). Put plainly: Inhibitory effect on Coagulation factor Xa (FXa) from bovine plasma. The data set is classed as cell-free. Summed up:
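Bovine plasma FXa, 0.02 U/mL final, with S2222 at 0.2 mM final, in 50 mM HEPES/150 mM NaCl pH 7.5. Aqueous compound dilutions preincubated with enzyme 15 min at room temperature, then substrate added; OD 405 nm read after 30 min at 30 °C. IC50 from triplicate eight-concentration curves; Ki via Cheng–Prusoff using substrate Km.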

The structures appear in SMILES notation.

T2 sequence (P07477 whole entry): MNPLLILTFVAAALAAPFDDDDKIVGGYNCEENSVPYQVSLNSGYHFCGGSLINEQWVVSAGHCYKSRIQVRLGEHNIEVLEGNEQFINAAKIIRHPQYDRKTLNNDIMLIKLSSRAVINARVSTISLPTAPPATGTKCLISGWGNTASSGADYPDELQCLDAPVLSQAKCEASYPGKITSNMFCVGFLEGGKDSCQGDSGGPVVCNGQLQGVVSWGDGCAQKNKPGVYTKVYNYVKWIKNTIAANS
Sequence of Coagulation factor X (P00743 41-180 limits assumed): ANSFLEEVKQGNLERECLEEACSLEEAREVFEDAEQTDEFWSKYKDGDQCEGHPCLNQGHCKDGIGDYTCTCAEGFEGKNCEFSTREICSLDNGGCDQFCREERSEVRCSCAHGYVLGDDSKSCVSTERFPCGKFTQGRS
Sequence of Coagulation factor X (P00743 234-492 limits assumed): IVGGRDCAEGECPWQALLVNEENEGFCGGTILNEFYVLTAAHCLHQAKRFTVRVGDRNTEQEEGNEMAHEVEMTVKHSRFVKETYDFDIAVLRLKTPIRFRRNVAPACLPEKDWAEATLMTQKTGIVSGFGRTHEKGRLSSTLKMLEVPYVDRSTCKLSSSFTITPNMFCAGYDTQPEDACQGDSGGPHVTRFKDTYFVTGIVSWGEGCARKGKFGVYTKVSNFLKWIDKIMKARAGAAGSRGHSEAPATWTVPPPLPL

One may read the Ki as a dissociation constant, usually derived from enzyme kinetics or from competition with a known ligand. A high value points to lower affinity. With `CN(C1CCCCC1)[C@@H](CCC(=O)O)C(=O)N1CCCC[C@H]1CCOC1CCN(C(=N)N)CC1`, the results for the Ki in [1] and in data set [2] were 1.8 nM and 550 nM, respectively.
For the compound `N=C(N)N1CCC(OCCC2CCCCN2C(=O)[C@H](CC(=O)O)NC2CCCC2)CC1` (stereo partly specified), the figures for the inhibitory constant (Ki) in data set [1] and in [2] were 32 nM and 5000 nM, respectively.
Regarding `N=C(N)N1CCC(OCCC2CCCCN2C(=O)[C@@H](Cc2ccccc2)NCC(=O)O)CC1` (stereo partly specified), the Ki in data set [1] was 370 nM; in data set [2] it was 7900 nM.
For `CN1CCC(N[C@@H](CC(=O)O)C(=O)N2CCCC[C@H]2CCOC2CCN(C(=N)N)CC2)CC1`, the Ki in data set [1] came to 90 nM; in data set [2] it was 4800 nM.
Compound `CCS(=O)(=O)N[C@H](Cc1ccccc1)C(=O)N1CCC[C@H]1C(=O)NCC1CCN(C(=N)N)CC1` displayed a Ki in data set [1] of 15 nM.
For `N=C(N)N1CCC(OCCC2CCCCN2C(=O)[C@H](CC(=O)O)NCC2CCCCC2)CC1` (stereo partly specified), the Ki in [1] turned out to be 16 nM; in data set [2], 1600 nM.
In the case of `N=C(N)N1CCC(OCC[C@@H]2CCCCN2C(=O)[C@H](CC(=O)O)NC2CCCCCC2)CC1`, the values for the Ki in data set [1] and in data set [2] were 1.1 nM and 700 nM, respectively.
For orientation: inhibition means the percentage by which the read-out fell short of the control. Turning to `N=C(N)N1CCC(OCCC2CCCCN2C(=O)[C@H](CC(=O)O)NC2CCOCC2)CC1` (stereo partly specified), the inhibition in data set [3] is 42%; in data set [4] it was 23%.
With `CN(C1CCCOC1)[C@@H](CC(=O)O)C(=O)N1CCCC[C@H]1CCOC1CCN(C(=N)N)CC1` (stereo partly specified), the figures for the inhibition in data set [5] and in data set [3] were 48% and 16%, respectively.
As to `N=C(N)N1CCC(OCCC2CCCCN2C(=O)[C@@H](CC2CCCCC2)NCC(=O)O)CC1` (stereo partly specified), the Ki in [1] worked out at 0.96 nM; in data set [2] it was 370 nM.
As for `CCC(CC)N[C@@H](CC(=O)O)C(=O)N1CCCC[C@H]1CCOC1CCN(C(=N)N)CC1`, the inhibition constant (Ki) in [1] is 9.8 nM; in data set [2] it was 1400 nM.
On to `CCN(C1CCCCC1)[C@@H](CC(=O)O)C(=O)N1CCCCC1CCOC1CCN(C(=N)N)CC1` (stereo partly specified), for which the Ki in data set [1] worked out at 16 nM; in data set [2], 5000 nM.
`N=C(N)N1CCC(OCC[C@@H]2CCCCN2C(=O)[C@H](CC(=O)O)NCc2ccccc2)CC1`: the inhibition in data set [6] amounted to 24%. This compound came in with a Ki in data set [2] of 9200 nM.
For `N=C(N)N1CCC(OCCC2CCCCN2C(=O)[C@H](CC(=O)O)NC2CCCCCCC2)CC1` (stereo partly specified), the inhibition constant Ki in data set [1] is 1.3 nM; in data set [2] it was 720 nM.
Taken in the same sequence, the figures for `N=C(N)N1CCC(OCCC2CCCCN2C(=O)[C@H](CC(=O)O)NC2CCCCC2)CC1` (stereo partly specified) were 7.1 nM and 2900 nM.
What is called half-life is the time in which the quantity being followed falls by half. High values mean slow loss, low ones fast loss. Broadly, the bioavailability is the share of a dose that reaches the circulation, judged against a reference dose that is usually intravenous. The low end stands for little systemic uptake, the high end for much systemic uptake. The term clearance denotes a measure of how efficiently the substance is removed, as volume per time. A higher clearance goes with a high capacity for elimination. On to `CC1=CCN(C(=O)[C@H](Cc2cccc(C(=N)N)c2)NS(=O)(=O)c2ccc3c(c2)CCN(C)CC3)[C@@H](C(=O)O)C1`, for which the half-life in data set [7] was 54 min; in data set [11], 48 min. Further, the values for the bioavailability in data set [8] and in data set [14] were 16% and 37%, respectively. Further, the clearance in data set [9] turned out to be 6.9 mL/min/kg; in data set [10] it was 11 mL/min/kg. Further, the Vd came to 0.6 L/kg in data set [12] and 0.53 L/kg in data set [13].
Regarding `CN(C1CCCCCC1)[C@@H](CC(=O)O)C(=O)N1CCCC[C@H]1CCOC1CCN(C(=N)N)CC1`, the Ki in data set [1] came to 0.53 nM; in data set [2] it was 810 nM.
`CN(C)CCN(C1CCCCC1)[C@@H](CC(=O)O)C(=O)N1CCCCC1CCOC1CCN(C(=N)N)CC1` (stereo partly specified): the inhibition in [15] and in data set [16] was 0% each time.
Turning to `CN(C1CCC=CCC1)[C@@H](CC(=O)O)C(=O)N1CCCC[C@H]1CCOC1CCN(C(=N)N)CC1`, the inhibition constant Ki turned out to be 0.8 nM in [1] and 1100 nM in [2].
Consider `N=C(N)c1ccc(OCC[C@H]2CCCCN2C(=O)[C@@H](CC2CCCCC2)NCC(=O)O)cc1`, for which the inhibition constant (Ki) in data set [1] came out at 120 nM; in [2], 7300 nM.
The corresponding values for `N=C(N)c1ccc(OCC[C@@H]2CCCCN2C(=O)[C@@H](CC2CCCCC2)NCC(=O)O)cc1` are 0.37 nM and 89 nM.
Regarding `CN(C1CCCCC1)[C@@H](CC(=O)O)C(=O)N1CCCC[C@H]1CCOC1CCN(C(=N)N)CC1`, the Vd in data set [17] turned out to be 0.53 L/kg; in data set [12], 0.31 L/kg. The bioavailability in [8] worked out at 2%; in data set [22] it was 9%. In addition, the half-life in data set [18] is 60 min; in data set [19], 7.2 min; in data set [20], 9.6 min; in data set [11], 48 min. For the same compound, the results for the Ki in [1], in [2] and in [24] were 2.17 nM, 1930 nM and 4970 nM, respectively. Also, the clearance in data set [10] is 21.2 mL/min/kg; in [21] it was 6.4 mL/min/kg. In data set [23], this compound returned an inhibition of 38.7%.

Values taken from ChEMBL document CHEMBL1135990, “Design of selective thrombin inhibitors based on the (R)-Phe-Pro-Arg sequence” (J Med Chem, 2002).
